Assay results from ChEMBL document CHEMBL5678798 (Clin Cancer Res, 2009).

How the values were obtained:
[1] = Antiproliferative activity against human SK-ES cells assessed as reduction in cell viability after 72 hrs by CellTiter-Glo assay; assay type: functional, cell-based
How it was run: (§1)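 Cells seeded in 96-well plates, left overnight at 37°C, then exposed to a range of test concentrations for 72 h. Viability read by CellTiter-Glo luminescence; IC50 from four-parameter curve fit. Lines kept at 37°C, 5% CO2, in recommended growth medium.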

[2] = tested on: MDA-MB-468; test: Antiproliferative activity against human MDA-MB-468 cells assessed as reduction in cell viability after 72 hrs by CellTiter-Glo assay; assay type: functional, cell-based; conditions: MDA-MB-468, 72 h; how it was run: as §1
[3] = Cytotoxicity against human PREC cells assessed as reduction in cell viability after 72 hrs by CellTiter-Glo assay; assay type: toxicity, cell-based; how it was run: as §1
[4] = tested on: COLO 205; test: Induction of cell cycle arrest in human COLO 205 cells assessed as cells accumulation at S phase at 1 umol/L incubated for 48 hrs by propidium iodide staining based flow cytometric analysis (reference value: 9%); assay type: functional; conditions: dose 1 µmol/L, at 1 µM
How it was run: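 COLO 205, MCF-7 or NCI-H929 cells seeded in 96-well plates overnight at 37°C, then exposed to DMSO or increasing compound concentrations for 24 or 48 h. Fixed and stained with propidium iodide (Vindelov method), then analysed by flow cytometry for sub-G1, G1, S and G2-M fractions. Experiment repeated twice.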

[5] = Antitumor activity against mouse NIH-3T3/LISN cells implanted in nu/nu CD-1 mouse assessed as reduction in tumor growth at 30 mg/kg, po administered twice daily for 21 days relative to control; assay type: functional; conditions: 504 h, time 21 day, read-out: TGI
How it was run: (§2)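 Exponentially growing cells implanted s.c. in the right flank of 8–10-wk-old female athymic nu/nu CD-1 mice. At 150–200 mm3, block-randomized by tumor size into groups of eight. Oral dosing once or twice daily for 21 d; vehicle 20% sulfobutylether-β-cyclodextrin, pH 3.5. Calipers twice weekly; volume = length×width²/2. Growth inhibition = 100×[1 − treated growth/vehicle growth].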

[6] = tested on: HT-29; test: Antitumor activity against human HT-29 cells xenografted in nu/nu CD-1 mouse assessed as reduction in tumor growth at 30 mg/kg, po for 21 days relative to control; assay type: functional; conditions: HT-29, 504 h, time 21 day, read-out: TGI; how it was run: as §2
[7] = molecular target: RAC-beta serine/threonine-protein kinase (Homo sapiens, UniProt P31751); test: Inhibition of AKT2 (unknown origin)
[8] = molecular target: Mitogen-activated protein kinase kinase kinase 5 (Homo sapiens, UniProt Q99683); test: Inhibition of ASK1 (unknown origin)
[9] = molecular target: Tyrosine-protein kinase ITK/TSK (Homo sapiens, UniProt Q08881); test: Inhibition of ITK (unknown origin)
[10] = molecular target: Mitogen-activated protein kinase 14 (Homo sapiens, UniProt Q16539); test: Inhibition of P38alpha (unknown origin)
[11] = molecular target: Serine/threonine-protein kinase PAK 1 (Homo sapiens, UniProt Q13153); test: Inhibition of PAK1 (unknown origin)
[12] = molecular target: Phosphatidylinositol 4,5-bisphosphate 3-kinase catalytic subunit delta isoform (Homo sapiens, UniProt O00329); test: Inhibition of PI3Kdelta (unknown origin)
[13] = Inhibition of N-terminal His6-tagged recombinant full-length human CDK5/N-terminal GST-tagged recombinant full-length human p35 expressed in baculovirus infected Sf21 cells at 0.3 uM by filter binding assay relative to control; conditions: condition cancer
How it was run: (§3)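 Outsourced single-concentration screen in a commercial panel of 233 protein kinases, run as radiometric filter-binding activity assays. Test agent was tested at 0.3 or 3 µmol/L, as given in each line, from a 10 mmol/L DMSO stock. Activity is expressed as percent inhibition relative to control.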

[14] = molecular target: Mitogen-activated protein kinase 1 (Homo sapiens) (UniProt P28482); test: Inhibition of N-terminal GST-tagged recombinant human MAPK2 expressed in Escherichia coli at 0.3 uM by filter binding assay relative to control; how it was run: as §3
[15] = molecular target: Serine/threonine-protein kinase MRCK beta (Homo sapiens) (UniProt Q9Y5S2); test: Inhibition of N-terminal His6-tagged recombinant human MRCKbeta (1 to 473 residues) expressed in baculovirus infected Sf21 cells at 0.3 uM by filter binding assay relative to control
[16] = molecular target: Protein kinase C iota type (Homo sapiens) (UniProt P41743); test: Inhibition of N-terminal His6-tagged recombinant full-length human PKCiota expressed in Sf21 cells at 0.3 uM by filter binding assay relative to control; how it was run: as §3
[17] = molecular target: Rho-associated protein kinase 2 (Homo sapiens) (UniProt O75116); test: Inhibition of N-terminal His6-tagged recombinant human ROCK-II (11 to 552 residues) expressed in baculovirus infected Sf21 cells at 0.3 uM by filter binding assay relative to control
[18] = molecular target: Serine/threonine-protein kinase TAO2 (Homo sapiens) (UniProt Q9UL54); test: Inhibition of N-terminal 6His-tagged recombinant human TAO2 expressed in Sf21 cells at 0.3 uM by filter binding assay relative to control; how it was run: as §3
[19] = molecular target: Serine/threonine-protein kinase TBK1 (Homo sapiens) (UniProt Q9UHD2); test: Inhibition of N-terminal His6-tagged recombinant full-length human TBK1 expressed in baculovirus infected Sf21 cells at 0.3 uM by filter binding assay relative to control; how it was run: as §3
[20] = molecular target: Discoidin domain-containing receptor 2 (Homo sapiens) (UniProt Q16832); test: Inhibition of N-terminal His6-tagged recombinant human DDR2 (467 to end residues) expressed in baculovirus infected Sf21 cells at 3 uM by filter binding assay relative to control
[21] = molecular target: Ephrin type-A receptor 1 (Homo sapiens) (UniProt P21709); test: Inhibition of N-terminal 6His-tagged recombinant human EphA1 (568 to end residues) expressed in baculovirus infected Sf21 cells at 3 uM by filter binding assay relative to control; how it was run: as §3
[22] = molecular target: Dual specificity mitogen-activated protein kinase kinase 6 (Homo sapiens) (UniProt P52564); test: Inhibition of N-terminal maltose binding protein-tagged human MKK6 (4 to end residues) expressed in Escherichia coli at 3 uM by filter binding assay relative to control
[23] = molecular target: Serine/threonine-protein kinase PAK 6 (Homo sapiens) (UniProt Q9NQU5); test: Inhibition of N-terminal His6-tagged recombinant human PAK6 (382 to end residues) expressed in Sf21 cells at 3 uM by filter binding assay relative to control
[24] = molecular target: MAP kinase-activated protein kinase 5 (Homo sapiens) (UniProt Q8IW41); test: Inhibition of N-terminal His6-tagged recombinant human full-length PRAK expressed in baculovirus infected Sf21 cells at 3 uM by filter binding assay relative to control
[25] = molecular target: High affinity nerve growth factor receptor (Homo sapiens, UniProt P04629); test: Inhibition of N-terminal His6-tagged recombinant human TrkA (440 to end residues) expressed in baculovirus infected Sf21 cells by filter binding assay
[26] = molecular target: Insulin receptor (Mus musculus) (UniProt P15208); conditions: CD-1, dose >= 30.0 mg/kg, route po, time 4.25 hrs

Serine/threonine-protein kinase PAK 1, sequence (Q13153 whole entry, canonical isoform): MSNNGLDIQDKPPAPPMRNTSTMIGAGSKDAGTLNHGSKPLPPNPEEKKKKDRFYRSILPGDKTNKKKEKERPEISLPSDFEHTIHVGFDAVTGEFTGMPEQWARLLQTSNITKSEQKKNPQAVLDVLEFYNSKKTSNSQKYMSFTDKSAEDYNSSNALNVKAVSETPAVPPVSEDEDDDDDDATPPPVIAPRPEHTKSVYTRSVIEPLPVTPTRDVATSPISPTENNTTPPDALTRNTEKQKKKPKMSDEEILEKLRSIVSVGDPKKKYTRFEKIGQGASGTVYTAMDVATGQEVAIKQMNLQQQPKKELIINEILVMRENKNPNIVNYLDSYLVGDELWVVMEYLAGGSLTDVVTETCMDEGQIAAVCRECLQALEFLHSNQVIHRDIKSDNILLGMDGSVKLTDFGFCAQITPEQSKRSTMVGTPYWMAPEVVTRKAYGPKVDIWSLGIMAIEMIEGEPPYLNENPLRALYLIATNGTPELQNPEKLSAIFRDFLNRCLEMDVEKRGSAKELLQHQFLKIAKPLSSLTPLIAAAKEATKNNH
Mitogen-activated protein kinase 14, sequence (Q16539 whole entry): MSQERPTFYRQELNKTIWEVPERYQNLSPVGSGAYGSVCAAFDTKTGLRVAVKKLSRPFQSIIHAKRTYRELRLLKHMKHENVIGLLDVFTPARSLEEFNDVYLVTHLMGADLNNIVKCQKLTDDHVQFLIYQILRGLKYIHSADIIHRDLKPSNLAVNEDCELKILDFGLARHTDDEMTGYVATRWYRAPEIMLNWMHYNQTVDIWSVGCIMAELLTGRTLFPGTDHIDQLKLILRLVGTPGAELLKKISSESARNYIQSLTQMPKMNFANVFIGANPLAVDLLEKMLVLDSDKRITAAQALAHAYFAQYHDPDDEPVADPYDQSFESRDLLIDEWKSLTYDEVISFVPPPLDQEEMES
Protein kinase C iota type (Homo sapiens), sequence (P41743 whole entry, the tested form may be a part): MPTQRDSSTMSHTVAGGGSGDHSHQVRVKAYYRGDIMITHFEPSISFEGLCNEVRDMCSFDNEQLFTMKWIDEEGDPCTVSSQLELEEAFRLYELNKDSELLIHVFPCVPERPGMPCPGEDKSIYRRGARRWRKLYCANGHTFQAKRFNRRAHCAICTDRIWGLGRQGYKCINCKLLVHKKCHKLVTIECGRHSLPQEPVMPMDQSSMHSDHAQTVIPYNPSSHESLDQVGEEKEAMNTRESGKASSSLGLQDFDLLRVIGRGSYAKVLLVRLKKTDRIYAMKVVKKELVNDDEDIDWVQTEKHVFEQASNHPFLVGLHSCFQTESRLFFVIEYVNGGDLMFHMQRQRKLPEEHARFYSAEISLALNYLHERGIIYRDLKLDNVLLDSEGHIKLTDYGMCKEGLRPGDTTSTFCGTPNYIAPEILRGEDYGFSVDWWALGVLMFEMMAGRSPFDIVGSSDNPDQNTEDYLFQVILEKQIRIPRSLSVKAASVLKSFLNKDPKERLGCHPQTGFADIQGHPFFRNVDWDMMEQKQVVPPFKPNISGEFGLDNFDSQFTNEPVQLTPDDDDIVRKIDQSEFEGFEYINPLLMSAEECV
Serine/threonine-protein kinase TAO2 (Homo sapiens), sequence (Q9UL54 whole entry): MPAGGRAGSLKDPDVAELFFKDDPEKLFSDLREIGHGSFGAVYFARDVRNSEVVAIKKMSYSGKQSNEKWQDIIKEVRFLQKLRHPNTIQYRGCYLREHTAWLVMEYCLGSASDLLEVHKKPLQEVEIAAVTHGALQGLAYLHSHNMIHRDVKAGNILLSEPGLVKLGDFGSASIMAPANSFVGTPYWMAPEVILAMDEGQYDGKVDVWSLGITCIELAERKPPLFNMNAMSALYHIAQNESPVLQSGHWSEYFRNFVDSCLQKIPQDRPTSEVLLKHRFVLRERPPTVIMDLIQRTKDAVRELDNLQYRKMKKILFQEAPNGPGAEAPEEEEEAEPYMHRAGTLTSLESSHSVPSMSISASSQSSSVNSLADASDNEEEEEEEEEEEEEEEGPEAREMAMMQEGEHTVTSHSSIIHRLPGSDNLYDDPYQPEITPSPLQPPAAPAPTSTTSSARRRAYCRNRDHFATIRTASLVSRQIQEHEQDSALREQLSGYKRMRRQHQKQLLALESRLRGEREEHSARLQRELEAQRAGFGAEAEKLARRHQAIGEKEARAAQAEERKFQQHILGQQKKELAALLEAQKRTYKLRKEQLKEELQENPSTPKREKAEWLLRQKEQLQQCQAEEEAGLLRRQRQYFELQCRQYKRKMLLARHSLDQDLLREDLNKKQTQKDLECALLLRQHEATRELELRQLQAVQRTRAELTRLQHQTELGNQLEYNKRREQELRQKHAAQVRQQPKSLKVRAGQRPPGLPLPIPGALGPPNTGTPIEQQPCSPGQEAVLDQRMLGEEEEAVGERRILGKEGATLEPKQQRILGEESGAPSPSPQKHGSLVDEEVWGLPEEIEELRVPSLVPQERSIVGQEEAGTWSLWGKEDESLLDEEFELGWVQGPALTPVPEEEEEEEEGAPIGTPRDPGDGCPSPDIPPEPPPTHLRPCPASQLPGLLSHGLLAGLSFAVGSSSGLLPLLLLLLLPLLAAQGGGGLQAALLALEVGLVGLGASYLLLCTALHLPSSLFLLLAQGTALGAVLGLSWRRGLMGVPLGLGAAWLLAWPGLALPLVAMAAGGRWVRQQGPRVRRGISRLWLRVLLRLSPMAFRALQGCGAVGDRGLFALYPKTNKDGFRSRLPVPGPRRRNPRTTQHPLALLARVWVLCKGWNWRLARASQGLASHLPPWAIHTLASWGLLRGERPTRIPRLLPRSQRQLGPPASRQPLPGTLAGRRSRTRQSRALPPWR
Discoidin domain-containing receptor 2 (Homo sapiens), sequence (Q16832 whole entry, the tested form may be a part): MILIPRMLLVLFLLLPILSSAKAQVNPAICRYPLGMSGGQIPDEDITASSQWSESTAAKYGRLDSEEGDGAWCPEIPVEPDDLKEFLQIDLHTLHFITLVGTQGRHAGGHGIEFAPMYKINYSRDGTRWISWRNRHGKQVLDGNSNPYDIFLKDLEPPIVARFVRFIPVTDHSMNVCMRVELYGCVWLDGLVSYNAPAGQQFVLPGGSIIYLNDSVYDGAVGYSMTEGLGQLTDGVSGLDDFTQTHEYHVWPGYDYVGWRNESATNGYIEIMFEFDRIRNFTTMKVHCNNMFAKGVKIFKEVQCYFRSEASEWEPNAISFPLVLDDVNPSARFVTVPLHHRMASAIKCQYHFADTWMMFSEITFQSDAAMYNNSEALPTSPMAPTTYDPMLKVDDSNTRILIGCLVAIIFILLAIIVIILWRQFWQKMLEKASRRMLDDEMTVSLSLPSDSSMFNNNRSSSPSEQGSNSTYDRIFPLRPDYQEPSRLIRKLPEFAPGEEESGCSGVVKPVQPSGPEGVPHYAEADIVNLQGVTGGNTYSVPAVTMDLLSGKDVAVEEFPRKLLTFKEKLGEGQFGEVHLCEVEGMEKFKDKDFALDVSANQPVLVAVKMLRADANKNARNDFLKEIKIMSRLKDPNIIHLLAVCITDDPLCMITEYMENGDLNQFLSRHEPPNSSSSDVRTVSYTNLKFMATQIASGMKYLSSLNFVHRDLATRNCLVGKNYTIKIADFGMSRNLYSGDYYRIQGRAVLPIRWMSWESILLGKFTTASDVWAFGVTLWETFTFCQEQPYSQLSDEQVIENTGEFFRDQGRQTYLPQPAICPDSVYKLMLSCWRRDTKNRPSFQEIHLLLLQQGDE
Ephrin type-A receptor 1 (Homo sapiens), sequence (P21709 whole entry): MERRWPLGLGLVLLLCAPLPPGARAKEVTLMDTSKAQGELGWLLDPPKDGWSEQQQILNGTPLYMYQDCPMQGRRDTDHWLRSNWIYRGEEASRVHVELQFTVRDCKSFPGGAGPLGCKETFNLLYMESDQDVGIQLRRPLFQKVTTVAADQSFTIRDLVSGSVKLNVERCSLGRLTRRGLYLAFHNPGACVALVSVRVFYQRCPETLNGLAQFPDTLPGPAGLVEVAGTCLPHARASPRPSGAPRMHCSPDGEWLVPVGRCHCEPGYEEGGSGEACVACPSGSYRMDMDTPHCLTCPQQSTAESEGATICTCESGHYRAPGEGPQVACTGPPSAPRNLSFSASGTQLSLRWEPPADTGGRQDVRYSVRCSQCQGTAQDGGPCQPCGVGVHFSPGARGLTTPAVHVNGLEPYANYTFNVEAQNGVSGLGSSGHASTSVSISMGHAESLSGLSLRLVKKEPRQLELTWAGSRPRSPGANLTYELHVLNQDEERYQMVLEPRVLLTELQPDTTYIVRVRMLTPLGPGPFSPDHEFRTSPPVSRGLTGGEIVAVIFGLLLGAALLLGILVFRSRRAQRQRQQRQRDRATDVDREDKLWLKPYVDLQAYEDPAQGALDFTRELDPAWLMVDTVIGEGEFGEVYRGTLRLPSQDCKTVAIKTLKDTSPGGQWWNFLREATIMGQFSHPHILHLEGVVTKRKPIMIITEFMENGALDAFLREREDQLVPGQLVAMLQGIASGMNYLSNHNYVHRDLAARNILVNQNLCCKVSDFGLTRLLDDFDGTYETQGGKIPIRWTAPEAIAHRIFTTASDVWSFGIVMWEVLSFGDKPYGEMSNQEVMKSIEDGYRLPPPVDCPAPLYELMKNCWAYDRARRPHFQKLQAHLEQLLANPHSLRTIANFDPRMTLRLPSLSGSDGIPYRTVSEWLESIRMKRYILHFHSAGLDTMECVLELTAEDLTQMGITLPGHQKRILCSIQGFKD
RAC-beta serine/threonine-protein kinase, sequence (P31751 whole entry): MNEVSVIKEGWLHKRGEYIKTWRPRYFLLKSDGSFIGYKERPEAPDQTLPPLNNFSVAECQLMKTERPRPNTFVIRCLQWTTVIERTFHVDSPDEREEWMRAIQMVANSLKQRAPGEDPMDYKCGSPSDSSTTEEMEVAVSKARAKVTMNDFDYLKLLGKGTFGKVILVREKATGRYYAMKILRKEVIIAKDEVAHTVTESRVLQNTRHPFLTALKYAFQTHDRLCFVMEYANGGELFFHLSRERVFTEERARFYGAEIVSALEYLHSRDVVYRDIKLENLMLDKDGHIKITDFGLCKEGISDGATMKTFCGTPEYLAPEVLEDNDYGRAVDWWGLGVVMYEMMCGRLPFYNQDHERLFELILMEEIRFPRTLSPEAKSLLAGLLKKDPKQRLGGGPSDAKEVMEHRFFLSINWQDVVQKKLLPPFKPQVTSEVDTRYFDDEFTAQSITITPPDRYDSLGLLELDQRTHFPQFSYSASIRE

SMILES: CCc1cc(Nc2nccc(-c3c(-c4ccc(OC)c(C(=O)Nc5c(F)cccc5F)c4)nc4ccccn34)n2)c(OC)cc1N1CCC(N2CCN(S(C)(=O)=O)CC2)CC1
- IC50 [1]: 0.061 µM
- IC50 [2]: > 20 µM
- IC50 at 72 h [3]: 0.068 µM
- Activity [4]: 6%
- inhibition in vivo at 30 mg/kg [5]: 98%
- inhibition in vivo at 30 mg/kg [6]: 47%
- IC50 [7]: > 10 µM
- IC50 [8]: > 25 µM
- IC50 [9]: > 25 µM
- IC50 [10]: 10 µM
- IC50 [11]: > 10 µM
- IC50 [12]: > 10 µM
- inhibition at 0.3 µM [13]: -8%
- inhibition [14]: -10%
- inhibition [15]: -10%
- inhibition [16]: 0%
- inhibition [17]: -8%
- inhibition [18]: 1%
- inhibition [19]: 18%
- inhibition [20]: 10%
- inhibition [21]: 22%
- inhibition [22]: 0%
- inhibition [23]: 0%
- inhibition [24]: 35%
- IC50 [25]: 0.701 µM
- inhibition [26]: Dose-Dependent Effect
